GASC1 inh: blocks human GASC-1 (KDM4C) demethylase activity; Q9H3R0; GST-KDM4C 2-372, H3K9me3 peptide, LANCE TR-FRET; inhibition, % at 12.5 µM; hit rate 0.15% among 96,000; AID 720574;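 active = mean replicate inhibition above about 25%, with at least 55% of replicates also reaching it, limit read from the data, passing the limit was not always enough; inconclusive = only one of those two conditions met; inactive = neither condition met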
Target sequence (Q9H3R0 2-372 limits assumed): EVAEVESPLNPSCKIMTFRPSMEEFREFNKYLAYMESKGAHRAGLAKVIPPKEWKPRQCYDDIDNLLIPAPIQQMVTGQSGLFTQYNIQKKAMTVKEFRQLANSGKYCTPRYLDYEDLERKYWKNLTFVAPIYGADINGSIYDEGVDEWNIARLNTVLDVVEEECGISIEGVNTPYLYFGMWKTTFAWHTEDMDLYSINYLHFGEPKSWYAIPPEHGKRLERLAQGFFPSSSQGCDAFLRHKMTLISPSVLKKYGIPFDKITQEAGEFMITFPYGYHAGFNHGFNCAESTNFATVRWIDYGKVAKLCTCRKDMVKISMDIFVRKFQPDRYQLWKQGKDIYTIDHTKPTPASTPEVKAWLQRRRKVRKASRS
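Test system – GST-tagged GASC-1 (JMJD2C) catalytic fragment, aa 2-372 · Medium – HEPES buffer, pH 7.5, plus ascorbate · Reagent – H3K9me3 peptide with Fe(II)/2OG · Compound – one test concentration per compound · Timing – 30 min reaction, 60 min detection, RT · Technique – TR-FRET with Eu antibody and ULight streptavidin, EDTA stop · Read-out basis – inhibition from TR-FRET ratio decrease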
IDH1 R132H inh: inhibitors of human IDH1 R132H; hit rate 0.18% among 70,000; IDH1 R132H reductase, diaphorase/resazurin fluorescence, 60 min; inhibition, % at 10 µM; in the data active = inhibition above about 34%; inconclusive = no clear call, values can overlap the other calls; inactive = below about 11%
Target sequence (O75874 whole entry R132H): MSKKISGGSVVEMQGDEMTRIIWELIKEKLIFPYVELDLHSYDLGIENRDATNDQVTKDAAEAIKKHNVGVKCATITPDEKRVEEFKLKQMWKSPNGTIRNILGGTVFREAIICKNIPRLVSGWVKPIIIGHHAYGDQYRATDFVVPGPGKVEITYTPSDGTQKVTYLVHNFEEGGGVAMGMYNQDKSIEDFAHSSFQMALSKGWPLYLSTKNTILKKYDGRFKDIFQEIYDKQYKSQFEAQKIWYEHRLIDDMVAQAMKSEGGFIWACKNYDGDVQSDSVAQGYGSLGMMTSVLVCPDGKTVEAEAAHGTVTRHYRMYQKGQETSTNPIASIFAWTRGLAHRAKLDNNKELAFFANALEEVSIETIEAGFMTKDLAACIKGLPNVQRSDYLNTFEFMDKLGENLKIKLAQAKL
T cruzi growth-1: blocks T. cruzi growth in NIH3T3 culture; AID 624255; T. cruzi beta-gal in NIH3T3, GalScreen luminescence, 90 h; hit rate 5.9% among 77,000; inhibition, % at 8.34 µM;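 active = mean inhibition above about 93%, with at least 55% of replicates each passing it, limit read from the data, passing the limit was not always enough; inconclusive = only one of those two conditions holds; inactive = neither condition holds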
T cruzi growth-2: Trypanosoma cruzi proliferation inhibition; shares compounds with T cruzi growth-1; T. cruzi beta-gal in NIH3T3, GalScreen luminescence, 90 h; inhibition, % at 8.35 µM; hit rate 72% among 5,600; AID 651739;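 active = mean replicate inhibition above about 95% and at least 55% of replicates individually reaching it, limit read from the data; inconclusive = only one of the two criteria is met; inactive = neither criterion is met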
T cruzi growth-3: Trypanosoma cruzi proliferation inhibition; T. cruzi beta-gal in NIH3T3, GalScreen luminescence, 90 h; shares compounds with T cruzi growth-1; inhibition, % at 2.09 µM; AID 651740; hit rate 21% among 5,600;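 active = mean inhibition above about 95%, with at least 55% of replicates also reaching it, limit read from the data; inconclusive = meets just one of the two conditions; inactive = meets neither condition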
NIH3T3 tox: NIH/3T3 (mouse) viability loss; shares compounds with T cruzi growth-1; NIH/3T3 viability, CellTiter-Glo ATP luminescence, 90 h; cytotoxicity (signal decrease), % at 8.35 µM; hit rate 14% among 5,600; AID 651742;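 active = mean signal decrease across replicates above about 35% based on untreated-well scatter, with enough replicates individually passing, limit read from the data; inconclusive = no rule stated though some were filed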
3T3 cytotox 2: kills mouse NIH/3T3 fibroblasts. shares compounds with T cruzi growth-1. inhibition, % at 24.9 µM. NIH/3T3 viability, CellTiter-Glo ATP luminescence, 90 h. hit rate 56% among 5,600;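 active = mean loss of cell viability signal at or above a set limit, and enough replicates individually reaching it; inconclusive = meets only the mean limit or only the replicate share; inactive = meets neither condition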
Each line names hits and unclear results; the compound was inactive in the other large screens (follow-up assays come after a bar, where shown); ! = not confirmed by another sample. The full list was thinned out, with hits kept by preference.

CCCC#Cc1ccc([C@@H]2[C@@H](CO)N3CCCCN(S(=O)(=O)CC)C[C@@H]23)cc1	T cruzi growth-1 102 (no result: IDH1 R132H inh) | T cruzi growth-2 inactive | T cruzi growth-3 inactive | NIH3T3 tox inactive | 3T3 cytotox 2 35
N#Cc1c(NC(=O)CCN2C(=O)c3ccccc3C2=O)sc2c1CCCC2	none (no result: GASC1 inh, T cruzi growth-1)
Cc1ccc(S(=O)(=O)N(C)C[C@H]2OCCCC[C@H](C)Oc3ccc(NC(=O)Nc4ccc5c(c4)OCO5)cc3C(=O)N([C@H](C)CO)C[C@@H]2C)cc1	none (no result: IDH1 R132H inh, T cruzi growth-1)
CC(C)NC(=O)N(C)C[C@H]1Oc2c(NC(=O)Nc3ccc(C(F)(F)F)cc3)cccc2C(=O)N([C@@H](C)CO)C[C@@H]1C	T cruzi growth-1 inconclusive (no result: IDH1 R132H inh) | T cruzi growth-2 inactive | T cruzi growth-3 inactive | NIH3T3 tox inactive | 3T3 cytotox 2 57
CCS(=O)(=O)N1CCCCN2[C@H](CO)[C@H](c3ccc(C#Cc4ccccn4)cc3)[C@@H]2C1	none (no result: IDH1 R132H inh)
C[C@@H]1CN([C@H](C)CO)C(=O)c2ccccc2-c2ccccc2CO[C@@H]1CN(C)C(=O)Nc1ccnc(N2CCOCC2)c1	T cruzi growth-1 inconclusive | T cruzi growth-2 inactive | T cruzi growth-3 inactive | NIH3T3 tox inactive | 3T3 cytotox 2 inactive
COC(=O)c1ccccc1NC(=O)C(C)(C)Oc1ccc(Cl)cc1	none (no result: GASC1 inh, T cruzi growth-1)
CN(CC(=O)Nc1cccnc1)S(=O)(=O)c1ccc2ccccc2c1	none (no result: GASC1 inh, T cruzi growth-1)
CCC(=O)N1CC[C@@H]2[C@H]1c1cc(-c3cccc(F)c3)ccc1N(C)[C@H]2CO	none (no result: IDH1 R132H inh)
C[C@H]1CCCCO[C@H](CN(C)C)[C@@H](C)CN([C@@H](C)CO)C(=O)c2cc(NC(=O)CCCCCC(=O)Nc3ccccc3N)ccc2O1	T cruzi growth-1 97 (no result: IDH1 R132H inh) | T cruzi growth-2 102 | T cruzi growth-3 inactive | NIH3T3 tox inactive | 3T3 cytotox 2 inactive
COc1ccc(-n2c(SCC(=O)Nc3cc(NC(C)=O)ccc3OC)nc3ccccc3c2=O)cc1	none (no result: GASC1 inh, T cruzi growth-1)
Cc1ccc(-c2ccc([C@@H]3[C@@H](CO)N4CCCCN(C(=O)c5ccc(F)cc5)C[C@H]34)cc2)cc1	T cruzi growth-1 104 (no result: IDH1 R132H inh) | T cruzi growth-2 108 | T cruzi growth-3 inactive | NIH3T3 tox inactive | 3T3 cytotox 2 104
C[C@@H]1CN([C@H](C)CO)S(=O)(=O)c2ccc(C#Cc3ccccc3)cc2O[C@@H]1CN(C)S(C)(=O)=O	none
C[C@H]1CN([C@@H](C)CO)S(=O)(=O)c2ccc(C#Cc3ccc(F)cc3)cc2O[C@H]1CN(C)S(C)(=O)=O	T cruzi growth-1 118 | T cruzi growth-2 105 | T cruzi growth-3 inactive | NIH3T3 tox inactive | 3T3 cytotox 2 inactive
COc1c(C(C)C)cc2c(c1O)[C@]13CC[C@H](OC1=O)C(C)(C)C3CC2 (some centres not stated)	none (no result: GASC1 inh, T cruzi growth-1)
CCOC(=O)c1c(C)oc2ccc(OCC(=O)c3ccc(Cl)cc3)cc12	none (no result: GASC1 inh, T cruzi growth-1)
Cc1ccccc1S(=O)(=O)N1CC[C@@H]2[C@H](CO)N(C)c3ccc(Br)cc3[C@@H]21	T cruzi growth-1 131 (no result: IDH1 R132H inh) | T cruzi growth-2 107 | T cruzi growth-3 inactive | NIH3T3 tox inactive | 3T3 cytotox 2 72
Cc1sc2ncnc(SCC(=O)Nc3ccccc3Cl)c2c1C	none (no result: GASC1 inh, T cruzi growth-1)
COc1ccc(CN(C)C[C@@H]2Oc3ccc(NC(=O)Nc4ccccc4)cc3C(=O)N([C@@H](C)CO)C[C@@H]2C)cc1	none
COC(=O)CCCCCCC(=O)N/N=C/c1ccc(CO)o1	none (no result: GASC1 inh, T cruzi growth-1)
CN(C)c1ccc2c(c1)[C@H]1C[C@H](CC(=O)NCc3ccc(-c4ccccc4)cc3)O[C@H](CO)[C@H]1O2	none (no result: IDH1 R132H inh, T cruzi growth-1)
COc1ccc(S(=O)(=O)N(C)CC(=O)Nc2ccccc2Br)cc1C	none (no result: GASC1 inh, T cruzi growth-1)
Cc1ccc(S(=O)(=O)N(C)C[C@H]2OCCCC[C@H](C)Oc3ccc(NC(=O)c4ccccc4)cc3C(=O)N([C@@H](C)CO)C[C@@H]2C)cc1	T cruzi growth-1 104 | T cruzi growth-2 106 | T cruzi growth-3 inactive | NIH3T3 tox inactive | 3T3 cytotox 2 inactive
O=S(=O)(c1cccs1)N1CCCCN2[C@@H](CO)[C@@H](c3ccc(C4=CCCCC4)cc3)[C@@H]2C1	none (no result: GASC1 inh, IDH1 R132H inh)
NC(=O)COc1ccc(/C=N/NC(=O)CCCCC(=O)NO)cc1	none (no result: GASC1 inh, T cruzi growth-1)
O=S(=O)(N[C@@H]1CC[C@@H](CCn2cc(Cc3ccccc3)nn2)O[C@H]1CO)c1ccccc1F	none
COc1ccc(S(=O)(=O)NCc2cccnc2)c(C)c1C	none (no result: GASC1 inh, T cruzi growth-1)
CNC(=O)C[C@@H]1CC[C@@H]2[C@H](COc3ccc(NC(=O)c4ccc5c(c4)OCO5)cc3C(=O)N2C)O1	none (no result: IDH1 R132H inh)
O=S(=O)(c1cccs1)N1CCCCN2[C@H](CO)[C@@H](c3ccc(/C=C/c4ccccc4)cc3)[C@@H]2C1	T cruzi growth-1 97 (no result: IDH1 R132H inh) | T cruzi growth-2 105 | T cruzi growth-3 inactive | NIH3T3 tox inactive | 3T3 cytotox 2 inactive
C[C@H](O)C#Cc1ccc2c(c1)O[C@H](CN(C)Cc1ccncc1)[C@@H](C)CN([C@@H](C)CO)S2(=O)=O	none (no result: IDH1 R132H inh)
C[C@@H]1CN([C@H](C)CO)C(=O)c2cccc(NC(=O)Nc3ccc(F)cc3)c2O[C@@H]1CN(C)Cc1ccc(Oc2ccccc2)cc1	none
O=C(c1ccc(F)cc1)N1CCCCN2[C@H](CO)[C@@H](c3ccc(-c4ccccc4)cc3)[C@H]2C1	none (no result: IDH1 R132H inh)
C=CCNC(=O)[C@@H]1[C@H]2C(=O)O[C@H](c3ccccc3)[C@H](c3ccccc3)N2[C@H](c2ccc(OCCO)cc2)[C@@]12C(=O)N(C(=O)OCCOC)c1ccc(C#CCC(C(=O)OC)C(=O)OC)cc12	none (no result: GASC1 inh, T cruzi growth-1)
C[C@@H]1CN([C@@H](C)CO)S(=O)(=O)c2ccc(-c3ccccc3F)cc2O[C@H]1CN(C)Cc1cccnc1	T cruzi growth-1 101 | T cruzi growth-2 101 | T cruzi growth-3 97 | NIH3T3 tox 56 | 3T3 cytotox 2 95
CO[C@H]1CN(C)C(=O)c2cc(NC(=O)c3ccccc3F)ccc2OC[C@H](C)N(C(=O)c2ccccc2F)C[C@@H]1C	none
COc1ccc(CN(C)C[C@H]2OCCCC[C@@H](C)Oc3ccc(NC(=O)NC(C)C)cc3C(=O)N([C@@H](C)CO)C[C@@H]2C)cc1	none (no result: IDH1 R132H inh)
C[C@@H]1CN([C@H](C)CO)C(=O)c2cccc(NC(=O)Nc3ccc(C(F)(F)F)cc3)c2O[C@@H]1CN(C)CC1CC1	none
COC(=O)C1=CO[C@@H](OC2OC(O)C(O)C(O)C2CO)[C@H]2[C@@H]1C=CC21C=C([C@H](C)O)C(=O)O1 (some centres not stated)	none (no result: GASC1 inh, T cruzi growth-1)

From PubChem
